In ChEMBL document CHEMBL3124772, “Design, synthesis, and evaluation of conformationally restricted acetanilides as potent and selective β3 adrenergic receptor agonists for the treatment of overactive bladder” (J Med Chem, 2014):

What was measured:
[1] = Plasma clearance in Beagle dog at 3 mg/kg, iv; assay type: ADME, organism-based, Canis lupus familiaris; parameters: dose 3 mg/kg, route intravenous
[2] = Half life in Sprague-Dawley rat at 3 mg/kg, iv; assay type: ADME, organism-based; parameters: dose 3 mg/kg, route intravenous; details: in vivo
[3] = Half life in Beagle dog at 3 mg/kg, iv; assay type: ADME, organism-based, Canis lupus familiaris; parameters: dose 3 mg/kg, route intravenous; details: in vivo
[4] = Fraction unbound in rhesus monkey plasma at 3 mg/kg, iv; assay type: ADME, organism-based, Macaca mulatta; parameters: dose 3 mg/kg, route intravenous
[5] = Plasma clearance in Sprague-Dawley rat at 3 mg/kg, iv; assay type: ADME, organism-based; parameters: dose 3 mg/kg, route intravenous
[6] = Oral bioavailability in rhesus monkey at 10 mg/kg; assay type: ADME, organism-based, Macaca mulatta; details: in vivo
[7] = Plasma clearance in rhesus monkey at 3 mg/kg, iv; assay type: ADME, organism-based, Macaca mulatta; parameters: dose 3 mg/kg, route intravenous
[8] = Fraction unbound in Sprague-Dawley rat plasma at 3 mg/kg, iv; assay type: ADME, organism-based; parameters: dose 3 mg/kg, route intravenous
[9] = Lipophilicity, log D of the compound at pH 7.3; assay type: physicochemical; details: buffer
[10] = Fraction unbound in Beagle dog plasma at 3 mg/kg, iv; assay type: ADME, organism-based, Canis lupus familiaris; parameters: dose 3 mg/kg, route intravenous
[11] = Half life in rhesus monkey at 3 mg/kg, iv; assay type: ADME, organism-based, Macaca mulatta; parameters: dose 3 mg/kg, route intravenous; details: in vivo
Rattus norvegicus [12] = test: Reduction of micturition pressure at 1.2 uM unbound plasma level in acetic acid-induced Sprague-Dawley rat bladder hyperactivity model at 10 mg/kg, iv administered as 1 to 2 hrs infusion relative to vehicle-treated control; assay type: functional; parameters: scale not given: the % may be the effect or the level left
[13] = Apparent permeability in MDCK2 cells; assay type: ADME, cell-based, Canis lupus familiaris, MDCK-II; details: dog, MDCK
Cytochrome P450 2C9 = Cytochrome P450 2C9 (Homo sapiens, UniProt P11712); test: Inhibition of CYP2C9 in human liver microsomes assessed as diclofenac alpha'-hydroxylation; assay type: ADME
Cytochrome P450 2C9, sequence (P11712 whole entry): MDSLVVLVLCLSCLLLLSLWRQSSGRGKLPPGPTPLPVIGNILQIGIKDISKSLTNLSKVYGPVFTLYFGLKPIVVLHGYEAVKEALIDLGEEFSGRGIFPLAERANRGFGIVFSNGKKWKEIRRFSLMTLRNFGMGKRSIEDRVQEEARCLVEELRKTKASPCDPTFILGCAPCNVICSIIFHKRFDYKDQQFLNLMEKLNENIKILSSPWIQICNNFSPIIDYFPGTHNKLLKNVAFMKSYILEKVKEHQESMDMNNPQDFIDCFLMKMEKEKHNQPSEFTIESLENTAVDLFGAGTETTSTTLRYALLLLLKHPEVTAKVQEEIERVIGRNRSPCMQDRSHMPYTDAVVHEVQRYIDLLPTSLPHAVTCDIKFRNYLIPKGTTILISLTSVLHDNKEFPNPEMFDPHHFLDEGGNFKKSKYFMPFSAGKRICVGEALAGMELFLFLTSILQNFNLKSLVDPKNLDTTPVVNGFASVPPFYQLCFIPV

[14] = Plasma clearance in Beagle dog at 1 mg/kg, iv and 2 mg/kg, po; assay type: ADME, organism-based, Canis lupus familiaris
[15] = target: Sodium channel protein type 5 subunit alpha (Homo sapiens, UniProt Q14524); test: Inhibition of human NaV1.5
[16] = target: Beta-3 adrenergic receptor (Macaca mulatta, UniProt Q28524); test: Agonist activity at rhesus monkey beta-3 adrenergic receptor expressed in CHO cells assessed as increase in intracellular cAMP accumulation after 30 mins by time-resolved fluorescence assay; assay type: functional, cell-based
Beta-3 adrenergic receptor (Macaca mulatta, UniProt Q28524), sequence (Q28524 whole entry): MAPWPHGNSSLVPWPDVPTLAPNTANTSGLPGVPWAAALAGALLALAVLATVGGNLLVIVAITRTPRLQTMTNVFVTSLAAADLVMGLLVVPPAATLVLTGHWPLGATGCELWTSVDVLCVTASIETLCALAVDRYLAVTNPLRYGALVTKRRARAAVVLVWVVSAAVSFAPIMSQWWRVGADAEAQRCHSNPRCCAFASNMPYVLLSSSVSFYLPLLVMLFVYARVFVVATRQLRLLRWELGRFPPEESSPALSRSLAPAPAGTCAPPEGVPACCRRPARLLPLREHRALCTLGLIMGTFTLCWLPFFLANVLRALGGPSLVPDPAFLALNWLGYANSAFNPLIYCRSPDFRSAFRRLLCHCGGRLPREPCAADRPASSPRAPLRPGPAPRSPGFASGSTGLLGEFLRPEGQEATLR
Outline: (§1)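 CHO cells stably transfected with cloned β3-AR, harvested after 3 days subculture with enzyme-free dissociation, 6000 cells in HBSS with 5 mM HEPES, 0.1% BSA and 0.6 mM IBMX. Ligand at 10⁻¹⁰ to 10⁻⁵ M final, 30 min room temperature with labeled cAMP antibody; LANCE TR-FRET read after 1 h detection, cAMP from standard curve.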

Cytochrome P450 2D6 = Cytochrome P450 2D6 (Homo sapiens, UniProt P10635); test: Inhibition of CYP2D6 in human liver microsomes assessed as dextromethorphan O-demethylation; assay type: ADME
Cytochrome P450 2D6, sequence (P10635 whole entry): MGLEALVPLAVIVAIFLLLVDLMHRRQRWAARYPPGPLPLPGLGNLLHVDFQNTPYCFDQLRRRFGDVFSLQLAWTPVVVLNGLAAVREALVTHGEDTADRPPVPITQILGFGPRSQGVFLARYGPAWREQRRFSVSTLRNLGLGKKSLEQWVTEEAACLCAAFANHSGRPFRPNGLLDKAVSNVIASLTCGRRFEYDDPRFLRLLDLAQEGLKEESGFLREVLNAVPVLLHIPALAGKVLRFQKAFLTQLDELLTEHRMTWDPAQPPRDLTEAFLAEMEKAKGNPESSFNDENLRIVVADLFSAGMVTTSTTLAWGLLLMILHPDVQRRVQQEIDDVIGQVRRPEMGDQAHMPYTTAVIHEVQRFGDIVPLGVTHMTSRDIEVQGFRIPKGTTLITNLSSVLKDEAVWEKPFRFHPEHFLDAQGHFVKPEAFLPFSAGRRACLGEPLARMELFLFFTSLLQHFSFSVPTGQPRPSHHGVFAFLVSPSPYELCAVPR

[17] = Oral bioavailability in Beagle dog at 2 mg/kg; assay type: ADME, organism-based, Canis lupus familiaris; details: in vivo
[18] = Fraction unbound in Beagle dog plasma at 1 mg/kg, iv and 2 mg/kg, po; assay type: ADME, organism-based, Canis lupus familiaris
[19] = Plasma clearance in Sprague-Dawley rat at 1 mg/kg, iv and 2 mg/kg, po; assay type: ADME, organism-based
[20] = Oral bioavailability in Sprague-Dawley rat at 2 mg/kg; assay type: ADME, organism-based; details: in vivo
Rattus norvegicus [21] = test: Reduction of micturition pressure in iv dosed acetic acid-induced Sprague-Dawley rat bladder hyperactivity model administered as 1 to 2 hrs infusion; assay type: functional, organism-based
[22] = Intrinsic clearance in human liver microsomes; assay type: ADME; details: read-out: CLH
[23] = Fraction unbound in Sprague-Dawley rat plasma at 1 mg/kg, iv and 2 mg/kg, po; assay type: ADME, organism-based; details: Sprague-Dawley, plasma
[24] = Fraction unbound in rhesus monkey plasma at 1 mg/kg, iv and 2 mg/kg, po; assay type: ADME, organism-based, Macaca mulatta
[25] = target: Beta-1 adrenergic receptor (Homo sapiens, UniProt P08588); test: Displacement of [125I]-cyanopindolol from recombinant human beta-1 adrenergic receptor expressed in CHO cell membranes after 1 hr by scintillation counting analysis
Beta-1 adrenergic receptor, sequence (P08588 whole entry): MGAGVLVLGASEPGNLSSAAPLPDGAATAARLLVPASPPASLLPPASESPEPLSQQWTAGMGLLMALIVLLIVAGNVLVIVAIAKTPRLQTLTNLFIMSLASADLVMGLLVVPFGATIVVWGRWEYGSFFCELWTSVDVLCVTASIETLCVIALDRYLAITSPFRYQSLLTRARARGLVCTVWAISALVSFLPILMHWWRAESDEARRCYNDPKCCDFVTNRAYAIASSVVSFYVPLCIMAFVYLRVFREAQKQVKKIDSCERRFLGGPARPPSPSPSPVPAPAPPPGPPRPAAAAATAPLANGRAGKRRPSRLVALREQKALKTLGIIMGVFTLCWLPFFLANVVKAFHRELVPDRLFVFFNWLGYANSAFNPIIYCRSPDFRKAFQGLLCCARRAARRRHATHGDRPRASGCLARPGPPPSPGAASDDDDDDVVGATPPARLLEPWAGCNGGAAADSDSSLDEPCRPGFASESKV

Cytochrome P450 3A4 = Cytochrome P450 3A4 (Homo sapiens, UniProt P08684); test: Inhibition of CYP3A4 in human liver microsomes assessed as testosterone 6beta-hydroxylation; assay type: ADME
Cytochrome P450 3A4, sequence (P08684 whole entry): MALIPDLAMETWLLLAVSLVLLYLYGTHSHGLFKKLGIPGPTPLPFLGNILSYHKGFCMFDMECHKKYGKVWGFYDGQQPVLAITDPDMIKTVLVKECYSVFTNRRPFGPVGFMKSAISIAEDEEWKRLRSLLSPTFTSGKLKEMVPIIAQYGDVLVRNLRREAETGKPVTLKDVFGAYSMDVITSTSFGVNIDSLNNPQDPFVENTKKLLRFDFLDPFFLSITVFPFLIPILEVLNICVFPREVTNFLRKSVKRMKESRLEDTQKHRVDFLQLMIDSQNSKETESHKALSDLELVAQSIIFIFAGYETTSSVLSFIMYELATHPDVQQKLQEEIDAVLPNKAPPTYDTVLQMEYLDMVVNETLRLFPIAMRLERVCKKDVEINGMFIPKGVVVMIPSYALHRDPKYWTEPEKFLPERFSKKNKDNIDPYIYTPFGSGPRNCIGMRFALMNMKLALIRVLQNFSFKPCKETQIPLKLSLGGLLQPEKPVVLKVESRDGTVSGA

[26] = Plasma clearance in rhesus monkey at 1 mg/kg, iv and 2 mg/kg, po; assay type: ADME, organism-based, Macaca mulatta
[27] = target: Beta-3 adrenergic receptor (Canis lupus familiaris) (UniProt O02662); test: Agonist activity at dog beta-3 adrenergic receptor expressed in CHO cells assessed as increase in intracellular cAMP accumulation at 10^-10 to 10^-5 M after 30 mins by time-resolved fluorescence assay relative to R-(-)isoproterenol; assay type: functional, cell-based; outline: as §1
Beta-3 adrenergic receptor (Canis lupus familiaris), sequence (O02662 whole entry): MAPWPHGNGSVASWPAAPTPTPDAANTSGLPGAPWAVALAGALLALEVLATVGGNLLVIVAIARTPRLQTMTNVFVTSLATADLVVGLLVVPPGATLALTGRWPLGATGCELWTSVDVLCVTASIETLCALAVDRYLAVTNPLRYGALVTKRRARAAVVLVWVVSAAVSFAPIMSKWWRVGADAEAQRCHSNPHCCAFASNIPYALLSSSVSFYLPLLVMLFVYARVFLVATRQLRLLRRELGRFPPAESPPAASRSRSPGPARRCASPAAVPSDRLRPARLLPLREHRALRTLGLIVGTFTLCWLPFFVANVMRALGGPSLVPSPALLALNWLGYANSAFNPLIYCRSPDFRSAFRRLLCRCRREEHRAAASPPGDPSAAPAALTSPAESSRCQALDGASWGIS

[28] = target: Beta-3 adrenergic receptor (Canis lupus familiaris, UniProt O02662); test: Agonist activity at dog beta-3 adrenergic receptor expressed in CHO cells assessed as increase in intracellular cAMP accumulation after 30 mins by time-resolved fluorescence assay; assay type: functional, cell-based; outline: as §1
Beta-3 adrenergic receptor (Canis lupus familiaris, UniProt O02662), sequence (O02662 whole entry): as above

[29] = Half life in Sprague-Dawley rat at 1 mg/kg, iv and 2 mg/kg, po; assay type: ADME, organism-based; details: in vivo
Plasma [30] = test: Unbound plasma concentration in acetic acid-induced Sprague-Dawley rat bladder hyperactivity model at 10 mg/kg, iv administered as 1 to 2 hrs infusion; assay type: ADME, organism-based; parameters: dose 10 mg/kg, route intravenous; details: in vivo
[31] = Oral bioavailability in rhesus monkey at 2 mg/kg; assay type: ADME, organism-based, Macaca mulatta; details: in vivo
[32] = Intrinsic clearance in rat liver microsomes; assay type: ADME; details: read-out: CLH
[33] = target: T1, Beta-3 adrenergic receptor (Homo sapiens, UniProt P13945); test: Agonist activity at human beta-3 adrenergic receptor expressed in CHO cells assessed as increase in intracellular cAMP accumulation after 30 mins by time-resolved fluorescence assay; assay type: functional, cell-based; outline: as §1
Target sequence in this assay (P13945 whole entry): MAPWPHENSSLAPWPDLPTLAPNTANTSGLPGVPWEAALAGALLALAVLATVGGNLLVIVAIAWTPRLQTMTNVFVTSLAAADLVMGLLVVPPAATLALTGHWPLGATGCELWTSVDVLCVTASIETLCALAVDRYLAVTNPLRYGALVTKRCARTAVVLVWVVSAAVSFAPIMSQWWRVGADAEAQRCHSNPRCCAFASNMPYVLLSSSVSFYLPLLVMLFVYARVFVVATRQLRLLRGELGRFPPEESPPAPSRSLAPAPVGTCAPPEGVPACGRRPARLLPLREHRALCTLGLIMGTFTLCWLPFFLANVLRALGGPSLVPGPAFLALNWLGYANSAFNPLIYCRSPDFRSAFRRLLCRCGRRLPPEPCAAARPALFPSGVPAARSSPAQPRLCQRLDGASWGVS

[34] = Half life in Beagle dog at 1 mg/kg, iv and 2 mg/kg, po; assay type: ADME, organism-based, Canis lupus familiaris; details: in vivo
[35] = target: Voltage-dependent L-type calcium channel subunit alpha-1C (Homo sapiens, UniProt Q13936); test: Displacement of [3H]-diltiazem from human CaV1.2
[36] = Half life in rhesus monkey at 1 mg/kg, iv and 2 mg/kg, po; assay type: ADME, organism-based, Macaca mulatta; details: in vivo
[37] = target: Beta-3 adrenergic receptor (Macaca mulatta) (UniProt Q28524); test: Agonist activity at rhesus monkey beta-3 adrenergic receptor expressed in CHO cells assessed as increase in intracellular cAMP accumulation at 10^-10 to 10^-5 M after 30 mins by time-resolved fluorescence assay relative to R-(-)isoproterenol; assay type: functional, cell-based; outline: as §1
Beta-3 adrenergic receptor (Macaca mulatta), sequence (Q28524 whole entry): as the sequence (Q28524 whole entry) above

[38] = target: Beta-3 adrenergic receptor (Rattus norvegicus) (UniProt P26255); test: Agonist activity at rat beta-3 adrenergic receptor expressed in CHO cells assessed as increase in intracellular cAMP accumulation at 10^-10 to 10^-5 M after 30 mins by time-resolved fluorescence assay relative to R-(-)isoproterenol; assay type: functional, cell-based; outline: as §1
Beta-3 adrenergic receptor (Rattus norvegicus), sequence (P26255 whole entry): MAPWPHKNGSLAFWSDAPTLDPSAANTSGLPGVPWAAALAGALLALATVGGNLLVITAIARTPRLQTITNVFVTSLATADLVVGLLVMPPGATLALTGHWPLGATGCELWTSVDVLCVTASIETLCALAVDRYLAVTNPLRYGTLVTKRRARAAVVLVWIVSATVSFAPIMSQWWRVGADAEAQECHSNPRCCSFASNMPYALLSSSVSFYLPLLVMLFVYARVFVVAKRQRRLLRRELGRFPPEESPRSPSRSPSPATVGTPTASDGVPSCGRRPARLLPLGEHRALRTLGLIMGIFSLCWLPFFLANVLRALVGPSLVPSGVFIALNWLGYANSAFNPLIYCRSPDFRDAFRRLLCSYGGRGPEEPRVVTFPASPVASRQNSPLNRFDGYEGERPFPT

[39] = Intrinsic clearance in dog liver microsomes; assay type: ADME, Canis lupus familiaris; details: read-out: CLH
[40] = target: Beta-3 adrenergic receptor (Rattus norvegicus, UniProt P26255); test: Agonist activity at rat beta-3 adrenergic receptor expressed in CHO cells assessed as increase in intracellular cAMP accumulation after 30 mins by time-resolved fluorescence assay; assay type: functional, cell-based; outline: as §1
Beta-3 adrenergic receptor (Rattus norvegicus, UniProt P26255), sequence (P26255 whole entry): as above

[41] = target: Sodium-dependent serotonin transporter (Homo sapiens, UniProt P31645); test: Inhibition of human SERT expressed in HEK293 cells incubated for 30 mins prior to fluorescent substrate addition measured after 30 mins by fluorescent dye uptake assay; assay type: cell-based
Sodium-dependent serotonin transporter, sequence (P31645 whole entry): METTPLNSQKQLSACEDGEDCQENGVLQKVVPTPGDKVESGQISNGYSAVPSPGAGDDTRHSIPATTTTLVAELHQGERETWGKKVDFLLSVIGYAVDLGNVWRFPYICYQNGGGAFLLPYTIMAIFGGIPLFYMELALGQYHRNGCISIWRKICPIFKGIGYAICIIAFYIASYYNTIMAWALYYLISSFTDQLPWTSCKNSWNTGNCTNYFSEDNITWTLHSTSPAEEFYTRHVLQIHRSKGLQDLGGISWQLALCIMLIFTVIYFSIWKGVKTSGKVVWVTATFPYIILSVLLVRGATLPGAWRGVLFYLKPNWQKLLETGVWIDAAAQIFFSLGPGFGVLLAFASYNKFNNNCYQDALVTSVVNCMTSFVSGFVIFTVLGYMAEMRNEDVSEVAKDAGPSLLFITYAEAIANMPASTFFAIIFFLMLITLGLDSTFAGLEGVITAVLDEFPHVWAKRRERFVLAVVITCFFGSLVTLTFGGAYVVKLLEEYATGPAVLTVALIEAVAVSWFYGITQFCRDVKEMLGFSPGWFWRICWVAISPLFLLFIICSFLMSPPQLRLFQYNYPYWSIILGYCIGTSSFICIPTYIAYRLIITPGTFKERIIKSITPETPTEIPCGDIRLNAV
Outline: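 HEK293 stably expressing human SERT, 20000 cells/well plated overnight at 37 °C, then in HBSS with 20 mM HEPES and 0.1% BSA. Compound added from 100× DMSO stock, 30 min at 37 °C, then fluorescent transporter substrate for 30 more min. Fluorescence read at 440/520 nm, normalized to DMSO (0%) and 10 μM fluoxetine (100%), four-parameter fit for IC50.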

Plasma [42] = test: Unbound plasma concentration in acetic acid-induced Sprague-Dawley rat bladder hyperactivity model at 1 mg/kg, iv administered as 1 to 2 hrs infusion; assay type: ADME, organism-based; parameters: dose 1 mg/kg, route intravenous; details: in vivo
[43] = target: T1, Beta-3 adrenergic receptor; test: Agonist activity at human beta-3 adrenergic receptor expressed in CHO cells assessed as increase in intracellular cAMP accumulation at 10^-10 to 10^-5 M after 30 mins by time-resolved fluorescence assay relative to R-(-)isoproterenol; assay type: functional, cell-based; outline: as §1
Target sequence in this assay (P13945 whole entry, looked up): as the sequence (P13945 whole entry) above

Plasma [44] = test: Unbound plasma concentration in acetic acid-induced Sprague-Dawley rat bladder hyperactivity model at 3 mg/kg, iv administered as 1 to 2 hrs infusion; assay type: ADME, organism-based; parameters: dose 3 mg/kg, route intravenous; details: in vivo
[45] = target: Beta-2 adrenergic receptor (Homo sapiens, UniProt P07550); test: Displacement of [125I]-cyanopindolol from recombinant human beta-2 adrenergic receptor expressed in CHO cell membranes after 1 hr by scintillation counting analysis
Beta-2 adrenergic receptor, sequence (P07550 whole entry): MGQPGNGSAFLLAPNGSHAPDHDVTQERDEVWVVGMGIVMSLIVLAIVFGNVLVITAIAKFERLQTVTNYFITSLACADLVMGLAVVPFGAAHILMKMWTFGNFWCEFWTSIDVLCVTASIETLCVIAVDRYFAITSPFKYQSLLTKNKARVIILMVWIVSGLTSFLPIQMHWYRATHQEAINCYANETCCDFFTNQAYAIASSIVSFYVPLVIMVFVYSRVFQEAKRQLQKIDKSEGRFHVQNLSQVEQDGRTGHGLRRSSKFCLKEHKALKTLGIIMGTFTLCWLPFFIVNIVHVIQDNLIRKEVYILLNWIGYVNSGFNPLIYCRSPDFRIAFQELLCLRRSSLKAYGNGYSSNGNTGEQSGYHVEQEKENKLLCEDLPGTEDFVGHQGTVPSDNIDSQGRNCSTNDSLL

[46] = Intrinsic clearance in monkey liver microsomes; assay type: ADME, Macaca mulatta, Microsome; details: rhesus monkey, read-out: CLH

Q: With O=S(=O)(Nc1ccc(CCNC[C@H](O)c2cccnc2)cc1)c1ccc(-c2nc(-c3ccc(C(F)(F)F)cc3)cs2)cc1 as the molecule, how does the clearance [1] read?
A: 20 mL/min/kg

Q: And the half-life [2]?
A: 8 h

Q: And the half-life [3]?
A: 14 h

Q: What about the fraction unbound [4] of the same molecule?
A: 0.02

Q: What about the clearance [5] of the same molecule?
A: 62 mL/min/kg

Q: What about the bioavailability [6] of the same molecule?
A: 4%

Q: And the clearance [7]?
A: 19 mL/min/kg

Q: And the fraction unbound [8]?
A: 0.02

Q: And the logD [9]?
A: 4.6

Q: What about the fraction unbound [10] of the same molecule?
A: 0.02

Q: What about the half-life [11] of the same molecule?
A: 9 h

Q: Which Activity (Rattus norvegicus [12]) does the source give for O=C(Nc1ccc(C[C@@H]2CC[C@H]([C@H](O)c3cccnc3)N2)cc1)[C@@H]1CCc2scnc21 here?
A: 59%

Q: What about the Papp [13] of the same molecule?
A: 13 ×10⁻⁶ cm/s

Q: And the IC50 (Cytochrome P450 2C9)?
A: > 100000 nM

Q: And the clearance [14]?
A: 27 mL/min/kg

Q: What about the IC50 [15] of the same molecule?
A: > 30000 nM

Q: What about the EC50 [16] of the same molecule?
A: 2 nM

Q: What about the IC50 (Cytochrome P450 2D6) of the same molecule?
A: 78800 nM

Q: What about the bioavailability [17] of the same molecule?
A: 67%

Q: And the fraction unbound [18]?
A: 0.7

Q: What about the clearance [19] of the same molecule?
A: 33 mL/min/kg

Q: And the bioavailability [20]?
A: 41%

Q: And the Activity (Rattus norvegicus [21])?
A: Dose-dependent effect

Q: What about the CLint scaled [22] of the same molecule?
A: < 10 mL/min/kg

Q: What about the fraction unbound [23] of the same molecule?
A: 0.19

Q: What about the fraction unbound [24] of the same molecule?
A: 1

Q: What about the IC50 [25] of the same molecule?
A: > 20000 nM

Q: What about the IC50 (Cytochrome P450 3A4) of the same molecule?
A: > 100000 nM

Q: What about the clearance [26] of the same molecule?
A: 36 mL/min/kg

Q: And the Activity [27]?
A: 82%

Q: And the EC50 [28]?
A: 5 nM

Q: What about the half-life [29] of the same molecule?
A: 2 h

Q: What about the “Cp(f)” value (Plasma [30]) of the same molecule?
A: 1170 nM

Q: And the bioavailability [31]?
A: 8%

Q: And the CLint scaled [32]?
A: < 15 mL/min/kg

Q: And the EC50 [33]?
A: 1.36 nM

Q: And the half-life [34]?
A: 6 h

Q: And the logD [9]?
A: 0.9

Q: And the IC50 [35]?
A: > 30000 nM

Q: And the half-life [36]?
A: 2 h

Q: And the Activity [37]?
A: 98%

Q: And the Activity [38]?
A: 89%

Q: What about the CLint scaled [39] of the same molecule?
A: < 10 mL/min/kg

Q: And the EC50 [40]?
A: 27.6 nM

Q: And the IC50 [41]?
A: 422 nM

Q: What about the “Cp(f)” value (Plasma [42]) of the same molecule?
A: 90 nM

Q: What about the Activity [43] of the same molecule?
A: 103%

Q: And the “Cp(f)” value (Plasma [44])?
A: 260 nM

Q: What about the IC50 [45] of the same molecule?
A: > 20000 nM

Q: What about the CLint scaled [46] of the same molecule?
A: 205 mL/min/kg
